From ChEMBL document CHEMBL2163304, “Strynuxlines A and B, alkaloids with an unprecedented carbon skeleton from Strychnos nux-vomica” (J Nat Prod, 2012)
pIC50: −log10 of the molar value.

Key:
Assay type in all cases: functional, cell-based
[1] = tested on: SW480; assay: Cytotoxicity against human SW480 cells after 48 hrs by MTT assay; conditions: SW480, 48 h
Summary of the method: (§1)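 Human tumour cells were seeded in 96-well plates at an initial density of 1 × 10^5 cells/mL. Adherent lines were allowed to attach for 12 h before dosing, and HL-60 suspension cells were seeded just before dosing. Cells were exposed to […], 0.32, 1.6, 8 and 40 μM for 48 h, in triplicate, with cisplatin and paclitaxel as positive controls. Viability was read by MTT and growth curves were plotted.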

[2] = tested on: MCF7; assay: Cytotoxicity against human MCF7 cells after 48 hrs by MTT assay; conditions: MCF7, 48 h; summary of the method: as §1
[3] = tested on: A549; assay: Cytotoxicity against human A549 cells after 48 hrs by MTT assay; conditions: A549, 48 h; summary of the method: as §1
[4] = tested on: HL-60; assay: Cytotoxicity against human HL60 cells after 48 hrs by MTT assay; conditions: HL-60, 48 h; summary of the method: as §1
[5] = tested on: SMMC-7721; assay: Cytotoxicity against human SMMC7721 cells after 48 hrs by MTT assay; conditions: SMMC-7721, 48 h; summary of the method: as §1

Row | SMILES | pIC50 [1] | pIC50 [2] | pIC50 [3] | pIC50 [4] | pIC50 [5]
1 | COc1cc2c(cc1OC)[C@@]13CCN(C)CC4=CCO[C@H]5CC(=O)N2[C@H]1[C@H]5[C@H]4CC3=O [NOVACINE] | < 4.40 | < 4.40 | < 4.40 | < 4.40 | < 4.40
2 | COC1=C2CN(C)CC[C@]34C(=O)C[C@@H]2[C@H]2[C@H](CC(=O)N(c5ccccc53)[C@@H]24)OC1 | < 4.40 | < 4.40 | < 4.40 | < 4.40 | < 4.40
3 | C/C=C1/CN2CC[C@@]34c5ccccc5N5/C=C6/[C@H]7C[C@@H]8N(CC[C@@]89c8ccccc8N(/C=C(/[C@H]1C[C@H]23)[C@H]54)[C@@H]69)C/C7=C/C [BISNORDIHYDROTOXIFERINE] | < 4.40 | < 4.40 | < 4.40 | < 4.40 | < 4.40
4 | COc1ccc2c(c1)N1C(=O)C[C@@H]3OCC=C4CN5CC[C@]26[C@@H]5C[C@@H]4[C@@H]3[C@H]16 | < 4.40 | < 4.40 | < 4.40 | < 4.40 | < 4.40
5 | COc1cc2c(cc1OC)[C@@]13CCN4CC5=CCO[C@H]6CC(=O)N2[C@H]1[C@H]6[C@H]5C[C@]43O [PSEUDOBRUCINE] | < 4.40 | < 4.40 | < 4.40 | < 4.40 | < 4.40
6 | COc1cc2c(cc1OC)[C@@]13CC[N+]4([O-])CC5=CCO[C@H]6CC(=O)N2[C@H]1[C@H]6[C@H]5C[C@@H]34 (stereo not given in full) | < 4.40 | < 4.40 | < 4.40 | < 4.40 | < 4.40
7 | O=C1CC=C2[C@H]3C[C@@H]4N(CC[C@@]45c4ccccc4N1[C@@H]25)C/C3=C/CO [ISOSTRYCHNINE] | < 4.40 | < 4.40 | < 4.40 | < 4.40 | < 4.40
8 | C[N+]12CC[C@@]34c5ccccc5N5C(=O)C[C@@H]6OCC=C(C1)[C@H](C[C@@H]32)[C@@H]6[C@H]54 (stereo not given in full) [STRYCHNINE METHIODIDE] | < 4.40 | < 4.40 | < 4.40 | < 4.40 | < 4.40
9 | COc1cc2c(cc1OC)[C@@]13CCN4CC5=CCO[C@H]6CC(=O)N2[C@H]1[C@H]6[C@H]5C[C@H]43 [BRUCINE] | < 4.40 | < 4.40 | < 4.40 | < 4.40 | < 4.40
10 | COc1ccc2c(c1)[C@@]13CCN4CC5=CCO[C@H]6CC(=O)N2[C@H]1[C@H]6[C@H]5C[C@H]43 | < 4.40 | < 4.40 | < 4.40 | < 4.40 | < 4.40
11 | O=C1C[C@@H]2OCC=C3CN4CC[C@]56c7ccccc7N1[C@H]5[C@H]2[C@H]3C[C@H]46 [STRYCHNINE] | < 4.40 | < 4.40 | < 4.40 | < 4.40 | < 4.40
12 | CN1CC[C@]23C(=O)C[C@H]4C(=CCO[C@H]5CC(=O)N(c6ccccc62)[C@H]3[C@H]54)C1 [ICAJINE] | < 4.40 | < 4.40 | < 4.40 | < 4.40 | < 4.40
13 | COc1cc2c(cc1OC)[C@]13CCN4C/C(=C/CO)[C@H](C[C@H]41)C1=CCC(=O)N2[C@@H]13 [ISOBRUCINE] | < 4.40 | < 4.40 | < 4.40 | < 4.40 | < 4.40
14 | O=C1C[C@H]2C3=CCO[C@H]4CC(=O)n5c(c(c6ccccc65)CCN1C3)[C@H]42 [STRYNUXLINE B] | 4.72 | 4.95 | 4.74 | 4.78 | 4.80
15 | O=C1C[C@@H]2OCC=C3C[N+]4([O-])CC[C@]56c7ccccc7N1[C@H]5[C@H]2[C@H]3C[C@@H]64 (stereo not given in full) | < 4.40 | < 4.40 | < 4.40 | < 4.40 | < 4.40
16 | O=C1C[C@@H]2OCC=C3CN4CC[C@]56c7ccccc7N1[C@H]5[C@H]2[C@H]3C[C@]46O [PSEUDOSTRYCHNINE] | < 4.40 | < 4.40 | < 4.40 | < 4.40 | < 4.40
17 | CN1CC[C@]23C(=O)C[C@H]4C(=CCO[C@H]5CC(=O)N(c6c(O)cccc62)[C@H]3[C@H]54)C1 [VOMICINE] | < 4.40 | < 4.40 | < 4.40 | < 4.40 | < 4.40
18 | COc1cc2c3c4n(c2cc1OC)C(=O)C[C@@H]1OCC=C2CN(CC3)C(=O)C[C@@H]2[C@H]41 [STRYNUXLINE A] | 4.88 | 4.91 | 4.77 | 5.15 | 5.03
